{
  "source": "ChEMBL document CHEMBL4229344",
  "about": "(Eur J Med Chem, 2018)",
  "key": {"[1]": {"system": "Tyrosine-protein kinase ABL1 (Homo sapiens), P00519 [F317I]", "assay": "Binding affinity to human phosphorylated ABL1 F317I mutant (S229 to K512 residues) expressed in mammalian expression system assessed as residual binding level at 1 uM by Kinomescan method relative to control", "summary_of_the_method": "(§1)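 Single-concentration (1 μM) competition-binding screen run by KINOMEscan against a panel of 468 purified kinases and mutants. The read-out is the relative binding activity of the test compound to each kinase.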"}, "[2]": {"target": "Activin receptor type-1 (Homo sapiens) (UniProt Q04771)", "assay": "Binding affinity to wild-type human ACVR1 (C188 to C509 residues) expressed in bacterial expression system assessed as residual binding level at 1 uM by Kinomescan method relative to control", "summary_of_the_method": "as §1"}, "[3]": {"target": "Casein kinase II subunit alpha' (Homo sapiens) (UniProt P19784)", "assay": "Binding affinity to wild-type human full length CSNK2A2 (M1 to R350 residues) expressed in mammalian expression system assessed as residual binding level at 1 uM by Kinomescan method relative to control", "summary_of_the_method": "as §1"}, "[4]": {"target": "Serine/threonine-protein kinase 17A (Homo sapiens) (UniProt Q9UEE5)", "assay": "Binding affinity to wild-type human partial length DRAK1 (R32 to E363 residues) expressed in bacterial expression system assessed as residual binding level at 1 uM by Kinomescan method relative to control"}, "[5]": {"target": "Ephrin type-A receptor 4 (Homo sapiens) (UniProt P54764)", "assay": "Binding affinity to wild-type human partial length EPHA4 (T601 to R897 residues) expressed in bacterial expression system assessed as residual binding level at 1 uM by Kinomescan method relative to control", "summary_of_the_method": "(§2)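 Kinome-wide competition binding screen against a panel of 468 purified kinases/mutants, with the test compound at a single concentration of 1 μM. Read-out is the relative binding activity of each kinase in the presence of compound.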"}, "[6]": {"target": "Receptor tyrosine-protein kinase erbB-4 (Homo sapiens) (UniProt Q15303)", "assay": "Binding affinity to wild-type human partial length ERBB4 (L690 to K994 residues) expressed in bacterial expression system assessed as residual binding level at 1 uM by Kinomescan method relative to control"}, "[7]": {"target": "Fibroblast growth factor receptor 4 (Homo sapiens) (UniProt P22455)", "assay": "Binding affinity to wild-type human partial length FGFR4 (G402 to E713 residues) expressed in bacterial expression system assessed as residual binding level at 1 uM by Kinomescan method relative to control", "summary_of_the_method": "as §2"}, "[8]": {"target": "Homeodomain-interacting protein kinase 1 (Homo sapiens) (UniProt Q86Z02)", "assay": "Binding affinity to wild-type human partial length HIPK1 (M146 to I555 residues) expressed in mammalian expression system assessed as residual binding level at 1 uM by Kinomescan method relative to control", "summary_of_the_method": "as §2"}, "[9]": {"system": "Leucine-rich repeat serine/threonine-protein kinase 2 (Homo sapiens), Q5S007 [G2019S]", "assay": "Binding affinity to human partial length LRRK2 G2019S mutant (H970 to E2527 residues) expressed in mammalian expression system assessed as residual binding level at 1 uM by Kinomescan method relative to control", "summary_of_the_method": "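Kinome-wide single-concentration binding screen (KINOMEscan) at 1 μM against a panel of 468 purified kinases and mutants. Read-out is relative binding of each kinase compared with control. Selectivity across the panel was summarised as an S(10) score.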"}, "[10]": {"target": "Ribosomal protein S6 kinase alpha-4 (Homo sapiens) (UniProt O75676)", "assay": "Binding affinity to wild-type human partial length N-terminal RPS6KA4 kinase domain 1 expressed in bacterial expression system assessed as residual binding level at 1 uM by Kinomescan method relative to control"}, "[11]": {"target": "Ribosomal protein S6 kinase alpha-2 (Homo sapiens) (UniProt Q15349)", "assay": "Binding affinity to wild-type human partial length N-terminal RSK3 kinase domain 1 (M1 to Q385 residues) expressed in bacterial expression system assessed as residual binding level at 1 uM by Kinomescan method relative to control"}, "[12]": {"target": "Proto-oncogene tyrosine-protein kinase Src (Homo sapiens) (UniProt P12931)", "assay": "Binding affinity to wild-type human partial length SRC (L240 to L536 residues) expressed in bacterial expression system assessed as residual binding level at 1 uM by Kinomescan method relative to control"}, "[13]": {"target": "Serine/threonine-protein kinase TBK1 (Homo sapiens) (UniProt Q9UHD2)", "assay": "Binding affinity to wild-type human full length TBK1 (M1 to L729 residues) expressed in mammalian expression system assessed as residual binding level at 1 uM by Kinomescan method relative to control", "summary_of_the_method": "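Single-concentration KINOMEscan (DiscoverX) binding screen at 1 μM against a panel of 468 purified kinases and mutants. The read-out is binding relative to control.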"}, "[14]": {"target": "Serine/threonine-protein kinase WNK1 (Homo sapiens) (UniProt Q9H4A3)", "assay": "Binding affinity to wild-type human partial length WNK1 (Q194 to A490 residues) expressed in mammalian expression system assessed as residual binding level at 1 uM by Kinomescan method relative to control"}, "[15]": {"target": "Serine/threonine-protein kinase 32B (Homo sapiens) (UniProt Q9NY57)", "assay": "Binding affinity to wild-type human full length YANK2 (M1 to S414 residues) expressed in bacterial expression system assessed as residual binding level at 1 uM by Kinomescan method relative to control", "summary_of_the_method": "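KINOMEscan competition binding against 468 purified kinases/mutants, test compound at 1 µM; residual binding relative to control.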"}, "[16]": {"target": "Mitogen-activated protein kinase kinase kinase 20 (Homo sapiens) (UniProt Q9NYL2)", "assay": "Binding affinity to wild-type human partial length ZAK (M1 to L331 residues) expressed in bacterial expression system assessed as residual binding level at 1 uM by Kinomescan method relative to control"}, "[17]": {"assay": "Cytotoxicity against mouse BA/F3 cells after 72 hrs by CellTiter-Glo or CCK-8 assay", "format": "cell-based, BaF3", "summary_of_the_method": "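Parental BaF3 or IL-3-independent TEL-kinase BaF3 lines, made by retroviral infection and puromycin selection, grown in RPMI 1640 with 10% FBS. Cells seeded at 1–3 × 10^4 cells/mL with serial compound concentrations for 72 h. Viability read by CellTiter-Glo luminescence or CCK-8 absorbance at 450/655 nm and normalised to DMSO. GI50 obtained by triplicate testing with linear regression. Selectivity is the ratio of the two GI50 values.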"}, "[18]": {"assay": "AUC (0 to infinity) in Sprague-Dawley rat at 1 mg/kg, iv", "format": "ADME, organism-based", "design": "dose 1 mg/kg, time infinity, route intravenous", "conditions": "in vivo", "summary_of_the_method": "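Male Sprague-Dawley rats (6–8 weeks) fasted overnight, dosed IV or orally; compound dissolved in 5% DMSO/40% PEG400/55% saline (dosing solution 1 mg/mL). Blood (~0.2 mL) from jugular vein into heparin; IV sampling 1 min–8 h, oral 5 min–24 h. Plasma separated by centrifugation at 2–8 °C, stored at −80 °C until analysis.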"}, "[19]": {"target": "T1, Platelet-derived growth factor receptor alpha (Homo sapiens, UniProt P16234)", "assay": "Inhibition of PDGFRalpha autophosphorylation at Y1018 residue in human EOL-1 cells up to 300 nM after 2 hrs by Western blot analysis", "format": "cell-based"}, "[20]": {"target": "T1, Platelet-derived growth factor receptor alpha", "assay": "Inhibition of PDGF-induced PDGFRalpha autophosphorylation at Y849 residue in human NCI-H1703 cells after 2 hrs in presence of PDGF-AA by Western blot analysis", "format": "cell-based"}},
  "note": "Calls of active or inactive are those of the source. The calls are words filed in the database; no cut-off is given here.",
  "data": [
    {"smiles": "Cc1ccc(NC(=O)c2ccc(CN(CCN(C)C)C(=O)c3cccnc3)cc2)cc1Nc1nccc(-c2cccnc2)n1", "values": [
      {"measurement": "Activity", "setting": "[1]", "result": 74, "unit": "%"},
      {"measurement": "Activity", "setting": "[2]", "result": 99, "unit": "%"},
      {"measurement": "Activity", "setting": "[3]", "result": 88, "unit": "%"},
      {"measurement": "Activity", "setting": "[4]", "result": 77, "unit": "%"},
      {"measurement": "Activity", "setting": "[5]", "result": 94, "unit": "%"},
      {"measurement": "Activity", "setting": "[6]", "result": 85, "unit": "%"},
      {"measurement": "Activity", "setting": "[7]", "result": 91, "unit": "%"},
      {"measurement": "Activity", "setting": "[8]", "result": 79, "unit": "%"},
      {"measurement": "Activity", "setting": "[9]", "result": 59, "unit": "%"},
      {"measurement": "Activity", "setting": "[10]", "result": 82, "unit": "%"},
      {"measurement": "Activity", "setting": "[11]", "result": 94, "unit": "%"},
      {"measurement": "Activity", "setting": "[12]", "result": 100, "unit": "%"},
      {"measurement": "Activity", "setting": "[13]", "result": 86, "unit": "%"},
      {"measurement": "Activity", "setting": "[14]", "result": 85, "unit": "%"},
      {"measurement": "Activity", "setting": "[15]", "result": 82, "unit": "%"},
      {"measurement": "Activity", "setting": "[16]", "result": 100, "unit": "%"},
      {"measurement": "GI50 at 72 h", "setting": "[17]", "result": "> 10", "unit": "µM"},
      {"measurement": "AUC(0-inf)", "setting": "[18]", "result": 541, "unit": "ng·h/mL"},
      {"measurement": "inhibition", "setting": "[19]", "result": "Active"},
      {"measurement": "inhibition", "setting": "[20]", "result": "Dose-dependent effect"}
    ]}
  ]
}
